How the values were obtained:
[1] = test system: collagen-induced arthritis mouse model; settings: cited from earlier work
TNFα = settings: in vitro; cited from earlier work
[2] = Food effect study: plasma pharmacokinetics; format: in vivo, human; settings: for AUC (0 to infinity), geometric mean / AUC (0 to infinity), mean ± SD / C max, geometric mean / C max, mean ± SD / t 1/2z, geometric mean / t 1/2z, mean ± SD / t lag, median / t max, median: 200 mg single dose
P-glycoprotein (P-gp) = settings: in vitro studies; cited from earlier work
[3] = Food effect study: safety and tolerability; format: in vivo, human
Summary of the method: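 Healthy males aged 18–55 with BMI 18–30 kg/m² were followed through dosing and a 6–8-day follow-up. Checks: physical examination, clinical laboratory tests, vital signs and 12-lead ECG, with adverse events coded in MedDRA. Events of special interest: ALT ≥2×ULN, QTcF ≥500 ms, Grade ≥2 photosensitivity, symptomatic overdose. Treatment-emergent events were summarised descriptively by organ class, preferred term and dose level for all exposed participants.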

Q: Which “average free efficacious exposure in mice” value ([1]; collagen-induced arthritis mouse model) does the source give for `CN1C(=O)c2cccc(OC(F)F)c2[C@H]2C[C@@H]1c1nc3ccc(-c4cnc(C5(N)CCC5)nc4)cc3n12` [Balinatunfib] here?
A: 24 nM

Q: And the “efficacy in collagen-induced arthritis mouse model” value ([1]; in vivo)?
A: antibody‐like efficacy

Q: What about the “concentration leading to 90% occupancy of TNFα [OCC90]” value (TNFα) of the same molecule?
A: 16 nM

Q: What about the “AUC higher in the fed state than in the fasted state” value ([2]; 200 mg) of the same molecule?
A: 18%

Q: What about the “AUClast higher in the fed state than in the fasted state” value ([2]; 200 mg) of the same molecule?
A: 16%

Q: What about the “C max higher in the fed state than in the fasted state” value ([2]; 200 mg) of the same molecule?
A: 14%

Q: And the “delay of maximum plasma concentrations, fed compared to fasted” value ([2]; 200 mg)?
A: 1 h

Q: And the “AUC (0 to infinity), geometric mean” value ([2]; fasted)?
A: (2,010) [26] ng·h/mL

Q: And the “AUC (0 to infinity), mean ± SD” value ([2]; fasted)?
A: 2,060 ± 539 ng·h/mL

Q: What about the “C max, geometric mean” value ([2]; fasted) of the same molecule?
A: (119) [32] ng/mL

Q: What about the “C max, mean ± SD” value ([2]; fasted) of the same molecule?
A: 123 ± 39.5 ng/mL

Q: And the “t 1/2z, geometric mean” value ([2]; fasted)?
A: (21.9) [23] h

Q: What about the “t 1/2z, mean ± SD” value ([2]; fasted) of the same molecule?
A: 22.5 ± 5.23 h

Q: What about the “t lag, median” value ([2]; fasted) of the same molecule?
A: 0.00 h

Q: And the “t max, median” value ([2]; fasted)?
A: 3.00 h

Q: And the “AUC (0 to infinity), geometric mean” value ([2]; fed)?
A: (2,340) [33] ng·h/mL

Q: And the “AUC (0 to infinity), mean ± SD” value ([2]; fed)?
A: 2,430 ± 815 ng·h/mL

Q: What about the “C max, geometric mean” value ([2]; fed) of the same molecule?
A: (132) [35] ng/mL

Q: What about the “C max, mean ± SD” value ([2]; fed) of the same molecule?
A: 138 ± 48.1 ng/mL

Q: What about the “t 1/2z, geometric mean” value ([2]; fed) of the same molecule?
A: (27.3) [18] h

Q: What about the “t 1/2z, mean ± SD” value ([2]; fed) of the same molecule?
A: 27.6 ± 4.84 h

Q: What about the “t lag, median” value ([2]; fed) of the same molecule?
A: 0.00 h

Q: What about the “t max, median” value ([2]; fed) of the same molecule?
A: 4.00 h

Q: What about the “AUC geometric mean ratio, point estimate” value ([2]; 200 mg, fed vs. fasted) of the same molecule?
A: 1.18

Q: And the “AUClast geometric mean ratio, point estimate” value ([2]; 200 mg, fed vs. fasted)?
A: 1.16

Q: And the “C max geometric mean ratio, point estimate” value ([2]; 200 mg, fed vs. fasted)?
A: 1.14

Q: What about the “effect of food on the PK characteristics” value ([2]; high-fat meal) of the same molecule?
A: no relevant effects

Q: And the “active transport by P-glycoprotein (P-gp)” value (P-glycoprotein (P-gp))?
A: substrate

Q: And the “participants with at least one TEAE” value ([3]; 200 mg fasted (five of eight))?
A: 62.5%

Q: And the “Any event TEAE, events” value ([3]; 200 mg fasted, N = 8)?
A: 7

Q: What about the “Any event TEAE, participants” value ([3]; 200 mg fasted, N = 8) of the same molecule?
A: 5 (62.5) n (%)

Q: And the “Blood and lymphatic system disorders TEAE, events” value ([3]; 200 mg fasted, N = 8)?
A: 1

Q: What about the “Blood and lymphatic system disorders TEAE, participants” value ([3]; 200 mg fasted, N = 8) of the same molecule?
A: 1 (12.5) n (%)

Q: And the “Blood pressure orthostatic decreased TEAE, events” value ([3]; 200 mg fasted, N = 8)?
A: 1

Q: What about the “Blood pressure orthostatic decreased TEAE, participants” value ([3]; 200 mg fasted, N = 8) of the same molecule?
A: 1 (12.5) n (%)

Q: What about the “Diarrhea TEAE, events” value ([3]; 200 mg fasted, N = 8) of the same molecule?
A: 1

Q: What about the “Diarrhea TEAE, participants” value ([3]; 200 mg fasted, N = 8) of the same molecule?
A: 1 (12.5) n (%)

Q: And the “Dry skin TEAE, events” value ([3]; 200 mg fasted, N = 8)?
A: 1

Q: What about the “Dry skin TEAE, participants” value ([3]; 200 mg fasted, N = 8) of the same molecule?
A: 1 (12.5) n (%)

Q: What about the “Fatigue TEAE, events” value ([3]; 200 mg fasted, N = 8) of the same molecule?
A: 0

Q: What about the “Fatigue TEAE, participants” value ([3]; 200 mg fasted, N = 8) of the same molecule?
A: 0 n (%)

Q: What about the “Flatulence TEAE, events” value ([3]; 200 mg fasted, N = 8) of the same molecule?
A: 1

Q: What about the “Flatulence TEAE, participants” value ([3]; 200 mg fasted, N = 8) of the same molecule?
A: 1 (12.5) n (%)

Q: And the “Gastrointestinal disorders TEAE, events” value ([3]; 200 mg fasted, N = 8)?
A: 2

Q: What about the “Gastrointestinal disorders TEAE, participants” value ([3]; 200 mg fasted, N = 8) of the same molecule?
A: 2 (25.0) n (%)

Q: And the “General disorders and administration site conditions TEAE, events” value ([3]; 200 mg fasted, N = 8)?
A: 0

Q: And the “General disorders and administration site conditions TEAE, participants” value ([3]; 200 mg fasted, N = 8)?
A: 0 n (%)

Q: What about the “Headache TEAE, events” value ([3]; 200 mg fasted, N = 8) of the same molecule?
A: 1

Q: And the “Headache TEAE, participants” value ([3]; 200 mg fasted, N = 8)?
A: 1 (12.5) n (%)

Q: And the “Investigations TEAE, events” value ([3]; 200 mg fasted, N = 8)?
A: 1

Q: And the “Investigations TEAE, participants” value ([3]; 200 mg fasted, N = 8)?
A: 1 (12.5) n (%)

Q: And the “Loss of consciousness TEAE, events” value ([3]; 200 mg fasted, N = 8)?
A: 1

Q: What about the “Loss of consciousness TEAE, participants” value ([3]; 200 mg fasted, N = 8) of the same molecule?
A: 1 (12.5) n (%)

Q: What about the “Muscle tightness TEAE, events” value ([3]; 200 mg fasted, N = 8) of the same molecule?
A: 0

Q: What about the “Muscle tightness TEAE, participants” value ([3]; 200 mg fasted, N = 8) of the same molecule?
A: 0 n (%)

Q: What about the “Musculoskeletal and connective tissue disorders TEAE, events” value ([3]; 200 mg fasted, N = 8) of the same molecule?
A: 0

Q: What about the “Musculoskeletal and connective tissue disorders TEAE, participants” value ([3]; 200 mg fasted, N = 8) of the same molecule?
A: 0 n (%)

Q: What about the “Nervous system disorders TEAE, events” value ([3]; 200 mg fasted, N = 8) of the same molecule?
A: 2

Q: What about the “Nervous system disorders TEAE, participants” value ([3]; 200 mg fasted, N = 8) of the same molecule?
A: 2 (25.0) n (%)

Q: What about the “Neutropenia TEAE, events” value ([3]; 200 mg fasted, N = 8) of the same molecule?
A: 1

Q: And the “Neutropenia TEAE, participants” value ([3]; 200 mg fasted, N = 8)?
A: 1 (12.5) n (%)

Q: And the “Skin and subcutaneous tissue disorders TEAE, events” value ([3]; 200 mg fasted, N = 8)?
A: 1

Q: And the “Skin and subcutaneous tissue disorders TEAE, participants” value ([3]; 200 mg fasted, N = 8)?
A: 1 (12.5) n (%)

Q: And the “Tendonitis TEAE, events” value ([3]; 200 mg fasted, N = 8)?
A: 0

Q: What about the “Tendonitis TEAE, participants” value ([3]; 200 mg fasted, N = 8) of the same molecule?
A: 0 n (%)

Q: What about the “neutrophil count in the participant with Grade 2 neutropenia” value ([3]; 200 mg fasted, Period 1, normal range 1.46–5.85) of the same molecule?
A: 1.42e+09 L⁻¹

Q: What about the “participants with at least one TEAE” value ([3]; 200 mg fed (four of six)) of the same molecule?
A: 66.7%

Q: What about the “Any event TEAE, events” value ([3]; 200 mg fed, N = 6) of the same molecule?
A: 6

Q: What about the “Any event TEAE, participants” value ([3]; 200 mg fed, N = 6) of the same molecule?
A: 4 (66.7) n (%)

Q: And the “Blood and lymphatic system disorders TEAE, events” value ([3]; 200 mg fed, N = 6)?
A: 0

Q: And the “Blood and lymphatic system disorders TEAE, participants” value ([3]; 200 mg fed, N = 6)?
A: 0 n (%)

Q: And the “Blood pressure orthostatic decreased TEAE, events” value ([3]; 200 mg fed, N = 6)?
A: 1

Q: And the “Blood pressure orthostatic decreased TEAE, participants” value ([3]; 200 mg fed, N = 6)?
A: 1 (16.7) n (%)

Q: What about the “Diarrhea TEAE, events” value ([3]; 200 mg fed, N = 6) of the same molecule?
A: 1

Q: And the “Diarrhea TEAE, participants” value ([3]; 200 mg fed, N = 6)?
A: 1 (16.7) n (%)

Q: And the “Dry skin TEAE, events” value ([3]; 200 mg fed, N = 6)?
A: 0

Q: What about the “Dry skin TEAE, participants” value ([3]; 200 mg fed, N = 6) of the same molecule?
A: 0 n (%)

Q: And the “Fatigue TEAE, events” value ([3]; 200 mg fed, N = 6)?
A: 1

Q: What about the “Fatigue TEAE, participants” value ([3]; 200 mg fed, N = 6) of the same molecule?
A: 1 (16.7) n (%)

Q: And the “Flatulence TEAE, events” value ([3]; 200 mg fed, N = 6)?
A: 0

Q: What about the “Flatulence TEAE, participants” value ([3]; 200 mg fed, N = 6) of the same molecule?
A: 0 n (%)

Q: And the “Gastrointestinal disorders TEAE, events” value ([3]; 200 mg fed, N = 6)?
A: 1

Q: What about the “Gastrointestinal disorders TEAE, participants” value ([3]; 200 mg fed, N = 6) of the same molecule?
A: 1 (16.7) n (%)

Q: What about the “General disorders and administration site conditions TEAE, events” value ([3]; 200 mg fed, N = 6) of the same molecule?
A: 1

Q: And the “General disorders and administration site conditions TEAE, participants” value ([3]; 200 mg fed, N = 6)?
A: 1 (16.7) n (%)

Q: And the “Headache TEAE, events” value ([3]; 200 mg fed, N = 6)?
A: 1

Q: And the “Headache TEAE, participants” value ([3]; 200 mg fed, N = 6)?
A: 1 (16.7) n (%)

Q: What about the “Investigations TEAE, events” value ([3]; 200 mg fed, N = 6) of the same molecule?
A: 1

Q: And the “Investigations TEAE, participants” value ([3]; 200 mg fed, N = 6)?
A: 1 (16.7) n (%)

Q: And the “Loss of consciousness TEAE, events” value ([3]; 200 mg fed, N = 6)?
A: 0

Q: And the “Loss of consciousness TEAE, participants” value ([3]; 200 mg fed, N = 6)?
A: 0 n (%)

Q: And the “Muscle tightness TEAE, events” value ([3]; 200 mg fed, N = 6)?
A: 1

Q: What about the “Muscle tightness TEAE, participants” value ([3]; 200 mg fed, N = 6) of the same molecule?
A: 1 (16.7) n (%)

Q: And the “Musculoskeletal and connective tissue disorders TEAE, events” value ([3]; 200 mg fed, N = 6)?
A: 2

Q: What about the “Musculoskeletal and connective tissue disorders TEAE, participants” value ([3]; 200 mg fed, N = 6) of the same molecule?
A: 2 (33.3) n (%)

Q: And the “Nervous system disorders TEAE, events” value ([3]; 200 mg fed, N = 6)?
A: 1

Q: And the “Nervous system disorders TEAE, participants” value ([3]; 200 mg fed, N = 6)?
A: 1 (16.7) n (%)

Q: What about the “Neutropenia TEAE, events” value ([3]; 200 mg fed, N = 6) of the same molecule?
A: 0

Q: What about the “Neutropenia TEAE, participants” value ([3]; 200 mg fed, N = 6) of the same molecule?
A: 0 n (%)

Q: And the “Skin and subcutaneous tissue disorders TEAE, events” value ([3]; 200 mg fed, N = 6)?
A: 0

Q: What about the “Skin and subcutaneous tissue disorders TEAE, participants” value ([3]; 200 mg fed, N = 6) of the same molecule?
A: 0 n (%)

Q: What about the “Tendonitis TEAE, events” value ([3]; 200 mg fed, N = 6) of the same molecule?
A: 1

Q: And the “Tendonitis TEAE, participants” value ([3]; 200 mg fed, N = 6)?
A: 1 (16.7) n (%)

Q: What about the “Grade ≥ 3 TEAE, treatment-emergent SAEs, AESIs” value ([3]; food effect study) of the same molecule?
A: No participants

Reference: publication PMC12166256 (Clinical Pharmacology and Therapeutics, 2025)
